Assays:
[1] = tested on: liver GSH; conditions: mice, intravenous, after a toxic dose of acetaminophen; cited from earlier work
[2] = tested on: GSH in the liver; conditions: rats, intravenous administration; cited from earlier work
[3] = tested on: HepG2 cells; assay: Cellular respiration assay; assay type: cell-based; conditions: HepG2, 1-hour incubation; for decrease in OCR within predicted physiological range (in words): plasma Cmax to liver Cmax
Outline: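 HepG2 cells incubated 1 h with test compound (parent compounds or metabolites), then run on a Seahorse XFe96 per the Mito Stress Test Kit protocol. Baseline oxygen consumption rate is expressed as fold change versus 0.2% DMSO vehicle. The physiological range spans predicted plasma Cmax to predicted liver Cmax, from a PBPK model using the liver:blood Kp.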

[4] = tested on: HepG2 cells; assay: Oxidative stress assay; assay type: cell-based; conditions: HepG2, 24-hour incubation; for concentrations with significant increases in ROS: DHE fluorescence vs 0.2% DMSO
Outline: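 Intracellular ROS were read by dihydroethidium fluorescence and expressed as fold change versus 0.2% DMSO vehicle, with troglitazone as positive control. Nominal concentrations covered each compound's predicted plasma and liver Cmax (PBPK). Reported values come from the 24-hour exposure; a 1-hour exposure was also run. Plotted with standard deviation; significance by Kruskal–Wallis test.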

[5] = target: human BSEP (Homo sapiens, UniProt O95342); assay: BSEP inhibition, taurocholate uptake in HEK293 human BSEP vesicles; assay type: biochemical
human BSEP, sequence (O95342 whole entry): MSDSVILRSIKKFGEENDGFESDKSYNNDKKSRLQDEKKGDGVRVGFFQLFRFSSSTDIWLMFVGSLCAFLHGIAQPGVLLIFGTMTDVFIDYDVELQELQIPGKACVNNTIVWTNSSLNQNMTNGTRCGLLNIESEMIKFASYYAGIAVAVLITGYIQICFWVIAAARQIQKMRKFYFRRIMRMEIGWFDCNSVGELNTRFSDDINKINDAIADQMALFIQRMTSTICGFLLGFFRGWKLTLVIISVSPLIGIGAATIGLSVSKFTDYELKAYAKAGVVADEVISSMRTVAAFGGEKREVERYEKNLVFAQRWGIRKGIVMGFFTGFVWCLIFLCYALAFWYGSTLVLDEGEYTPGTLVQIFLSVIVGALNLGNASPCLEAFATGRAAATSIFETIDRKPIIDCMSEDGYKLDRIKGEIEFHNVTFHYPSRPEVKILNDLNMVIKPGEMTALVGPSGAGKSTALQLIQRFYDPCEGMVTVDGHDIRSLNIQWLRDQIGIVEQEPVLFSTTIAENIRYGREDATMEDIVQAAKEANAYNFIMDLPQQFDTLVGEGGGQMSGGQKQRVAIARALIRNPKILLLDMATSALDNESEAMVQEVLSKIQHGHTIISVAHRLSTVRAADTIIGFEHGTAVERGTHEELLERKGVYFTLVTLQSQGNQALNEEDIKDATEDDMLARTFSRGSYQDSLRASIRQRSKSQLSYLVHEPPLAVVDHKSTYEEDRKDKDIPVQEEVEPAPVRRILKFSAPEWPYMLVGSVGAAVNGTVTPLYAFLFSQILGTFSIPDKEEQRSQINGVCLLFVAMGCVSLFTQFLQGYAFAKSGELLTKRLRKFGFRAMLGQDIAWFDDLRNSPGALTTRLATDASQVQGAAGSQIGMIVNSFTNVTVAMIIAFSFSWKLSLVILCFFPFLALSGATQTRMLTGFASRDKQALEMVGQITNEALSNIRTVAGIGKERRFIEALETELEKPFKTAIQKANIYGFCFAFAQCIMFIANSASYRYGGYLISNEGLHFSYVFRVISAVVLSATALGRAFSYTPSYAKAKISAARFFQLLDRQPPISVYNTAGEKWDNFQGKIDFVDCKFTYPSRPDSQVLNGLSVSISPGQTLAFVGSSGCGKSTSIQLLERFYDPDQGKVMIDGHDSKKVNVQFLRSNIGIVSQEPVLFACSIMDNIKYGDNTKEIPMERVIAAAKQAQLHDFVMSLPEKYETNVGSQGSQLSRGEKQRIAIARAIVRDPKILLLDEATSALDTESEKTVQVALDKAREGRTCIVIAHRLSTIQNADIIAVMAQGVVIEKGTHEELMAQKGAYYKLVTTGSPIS

SMILES | decrease in OCR within predicted physiological range (in words) [3] | concentrations with significant increases in ROS [4] [µM] | IC50 [5] [µM] | decrease in OCR at 10 μM [3] | magnitude of ROS increase compared with another compound (in words) [4] | further results
CC(=O)N[C@@H](CS)C(=O)O [NAC, n‐acetyl cysteine] |  |  |  |  |  | recovery of liver GSH compared with untreated values [1]: 75%; recovery of mitochondrial GSH compared with untreated values [1]: 45%; increase in levels of GSH in the liver [2]: 50%
CC(C)(C)c1cc(C(C)(C)CO)c(O)cc1NC(=O)c1c[nH]c2ccccc2c1=O [M1 ivacaftor] | did not induce any notable decrease | 100 |  |  |  | 
Cc1nn(C)cc1S(=O)(=O)NC(=O)c1ccc(-n2ccc(OCC(C)(C)C(F)(F)F)n2)nc1N1C[C@@H](C)CC1(C)C [Elexacaftor, elexacaftor] | induced a decrease in OCR | 40 | 37.1 |  |  | 
CC(C)(CO)c1cc2cc(NC(=O)C3(c4ccc5c(c4)OC(F)(F)O5)CC3)c(F)cc2n1C[C@@H](O)CO [Tezacaftor, tezacaftor] | did not induce a notable decrease in OCR |  | > 100 |  |  | 
CC(C)(C)c1cc(C(C)(C)C)c(NC(=O)c2c[nH]c3ccccc3c2=O)cc1O [Ivacaftor, ivacaftor] | induced the most prominent decrease in OCR |  | > 100 | ~ 50% | matched or surpassed that of the positive control, troglitazone | 
[2H]C([2H])([2H])C(c1cc(C(C)(C)C)c(NC(=O)c2c[nH]c3ccccc3c2=O)cc1O)(C([2H])([2H])[2H])C([2H])([2H])[2H] [Deutivacaftor, deutivacaftor] |  |  |  | ~ 50% | nearly identical levels of ROS increases at the same concentrations as ivacaftor | 

From article PMC12746516 (Clinical Pharmacology and Therapeutics, 2025)
